This is an account of results in ChEMBL document CHEMBL1123352, “Anticonvulsant activity of 2- and 3-aminobenzanilides” (J Med Chem, 1986).

Each structure is given as a SMILES string. Values joined by “and” are separate entries in the source; they are usually repeats but may differ in a detail not shown here. Equal values may be shown once. Active and inactive are the calls of the source. The calls are words filed in the database; no cut-off is given here.

Data set [1] concerns Mus musculus. The experiment in a line: Compound was tested for toxicity by rotarod assay method in mice 4 hours after ip administration of 600 mg/kg; NA=No activity. It is filed as organism-based. The arrangement: dose 600 mg/kg, route intraperitoneal. The note with it: in vivo. (Falling from the rotarod earlier than controls is read as motor impairment.)
Data set [2] has as its system Mus musculus. The experiment in a line: Anticonvulsant activity against subcutaneous pentylenetetrazole induced convulsions in mice after intraperitoneal administration after 4 hr at 600 mg/kg; NA=No activity. It is filed as functional, organism-based. The arrangement: dose 600 mg/kg. The method in brief: (§1)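 Male Carworth Farms No. 1 mice were dosed ip with compound in 30% PEG 400, at 30–600 mg/kg, and read at 30 min and 4 h. Pentylenetetrazole was given at 85 mg/kg as a 0.5% solution sc in the posterior midline. Protection meant no single episode of clonic spasms lasting at least 5 s over a 30-min observation.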

In data set [3] the test system is Mus musculus. The experiment in a line: Compound was tested for toxicity by rotarod assay method in mice 30 min after ip administration of 300 mg/kg; Active. It is filed as organism-based. The note with it: in vivo, 0.5 h. The arrangement: dose 300 mg/kg, route intraperitoneal.
In data set [4] the test system is Mus musculus. As to the kind of experiment: Anticonvulsant activity against maximal electroshock (MES) induced seizures in mice 4 hours after ip administration of 600 mg/kg; A=Active. It is filed as functional, organism-based. The arrangement: dose 600 mg/kg. The method in brief:
(§2)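 Male Carworth Farms No. 1 mice were dosed ip with compound in 30% polyethylene glycol 400, at 30, 100 and 300 mg/kg and sometimes 600 mg/kg, and tested 30 min and 4 h later. A drop of 0.9% saline went in the eye, then 60-cycle AC at 50 mA was given for 0.2 s via corneal electrodes. Protection meant abolition of hind limb tonic extension.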
(In general: Protection in the maximal electroshock model is a classic sign of anticonvulsant action.)

The test system of data set [5] is Mus musculus. The experiment in a line: Anticonvulsant activity against maximal electroshock (MES) induced seizures in mice 30 minutes after ip administration of 300 mg/kg; A=Active. The arrangement: dose 300 mg/kg. The data set is classed as functional, organism-based. Put shortly:
as §2

In data set [6] the test system is Mus musculus. As to the kind of experiment: Anticonvulsant activity against sc pentylenetetrazole induced convulsions in mice 30 minutes after ip administration of 600 mg/kg; A=Active. The arrangement: dose 600 mg/kg. The data set is classed as functional, organism-based. The method in brief:
as §1

Data set [7] has as its system Mus musculus. The experiment in a line: Anticonvulsant activity against subcutaneous pentylenetetrazole induced convulsions in mice 4 hours after ip administration of 600 mg/kg; NA=No activity. It is filed as functional, organism-based. The arrangement: dose 600 mg/kg. The method in brief: as §1
Data set [8] has as its system Mus musculus. As to the kind of experiment: Anticonvulsant activity against maximal electroshock (MES) induced seizures in mice 4 hours after ip administration of 600 mg/kg. The arrangement: dose 600 mg/kg. It is filed as functional, organism-based. The method in brief: as §2
Data set [9] concerns Mus musculus. As to the kind of experiment: Compound was tested for toxicity by rotarod assay method in mice 30 min after ip administration of 600 mg/kg; A=Active. The data set is classed as organism-based. The arrangement: dose 600 mg/kg, route intraperitoneal. The note with it: in vivo, 0.5 h.
The test system of data set [10] is Mus musculus. As to the kind of experiment: Anticonvulsant activity against subcutaneous pentylenetetrazole induced convulsions in mice 30 min after ip administration of 600 mg/kg. The data set is classed as functional, organism-based. The arrangement: dose 600 mg/kg. Put shortly: as §1
The subject of data set [11] is Mus musculus. The experiment in a line: Compound was tested for toxicity by rotarod assay method in mice 30 min after ip administration of 600 mg/kg; no activity. It is filed as organism-based. The arrangement: dose 600 mg/kg, route intraperitoneal. The note with it: in vivo, 0.5 h.
Data set [12] has as its system Mus musculus. The experiment in a line: Anticonvulsant activity against maximal electroshock (MES) induced seizures in mice 30 minutes after ip administration of 600 mg/kg; A=Active. It is filed as functional, organism-based. The arrangement: dose 600 mg/kg. The method in brief: as §2
The test system of data set [13] is Mus musculus. As to the kind of experiment: Anticonvulsant activity against subcutaneous pentylenetetrazole induced convulsions in mice 4 hr after ip administration of 600 mg/kg. It is filed as functional, organism-based. The arrangement: dose 600 mg/kg. The method in brief:
as §1

In data set [14] the test system is Mus musculus. As to the kind of experiment: Compound was tested for toxicity by rotarod assay method in mice after intraperitoneal administration after 4 hours; A=Active. It is filed as organism-based. The note with it: in vivo, ip.
In data set [15] the test system is Mus musculus. The experiment in a line: Compound was tested for toxicity by rotarod assay method in mice 30 min after ip administration of 300 mg/kg; A=Active. The data set is classed as organism-based. The arrangement: dose 300 mg/kg, route intraperitoneal. The note with it: in vivo, 0.5 h.
For data set [16], the system named is Mus musculus. As to the kind of experiment: Compound was tested for toxicity by rotarod assay method in mice after intraperitoneal administration after 4 hours. It is filed as functional, organism-based. Put shortly:
(§3)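 Neurologic deficit was tested in male Carworth Farms No. 1 mice 30 min and 4 h after ip dosing in 30% PEG 400, at 30–600 mg/kg. Each mouse was placed on a 1-in.-diameter knurled plastic rod turning at 6 rpm. Toxicity meant failing to stay on the rod for 1 min.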

Data set [17] deals with Mus musculus. As to the kind of experiment: Compound was tested for toxicity by rotarod assay method in mice after intraperitoneal administration after 30 minutes. The data set is classed as functional, organism-based. Put shortly: as §3
Data set [18] concerns Mus musculus. The experiment in a line: Anticonvulsant activity against maximal electroshock (MES) induced seizures in mice […] after ip administration of 600 mg/kg; NA=No activity. The arrangement: dose 600 mg/kg. The data set is classed as functional, organism-based. The method in brief: as §2
Data set [19] concerns Mus musculus. As to the kind of experiment: Compound was tested for toxicity by rotarod assay method in mice after intraperitoneal administration after 4 hours at 600 mg/kg; no activity. The data set is classed as organism-based. The arrangement: dose 600 mg/kg, route intraperitoneal. The note with it: in vivo, ip.
The subject of data set [20] is Mus musculus. As to the kind of experiment: Anticonvulsant activity against maximal electroshock (MES)-induced seizures in mice 4 hours after ip administration of 300 mg/kg; A=Active. The arrangement: dose 300 mg/kg. It is filed as functional, organism-based. The method in brief:
as §2

Data set [21] can be described thus: Protective index measured as the ratio between TD50 and ED50. It is filed as ADME.
The test system of data set [22] is Mus musculus. The experiment in a line: Compound for toxicity by rotarod assay method in mice after administration. It is filed as organism-based. The note with it: in vivo. The method in brief:
as §3

For the molecule `Cc1ccccc1NC(=O)c1ccccc1N`, the Toxicity result in the data set on Mus musculus [1] is “Not Active”; in the data set on Mus musculus [3] it was “Active”. Besides, the Anticonvulsant activity entry with Mus musculus [2] is “inactive”. Also, the Anticonvulsant activity result in the data set on Mus musculus [4], in the data set on Mus musculus [5] and in the data set with Mus musculus [6] was “Active” in each case.

`Nc1ccccc1C(=O)Nc1ccccc1`: the Anticonvulsant activity entry in the data set on Mus musculus [7], with Mus musculus [8] and in the data set on Mus musculus [10] was “inactive” each time. Moreover, the figures for the Toxicity result with Mus musculus [1] and in the data set on Mus musculus [9] were “Not Active” and “Active”, respectively. Also, the Anticonvulsant activity entry in the data set with Mus musculus [5] is “Active”.

Take `Cc1cccc(C(C)C)c1NC(=O)c1ccccc1N`: the Toxicity result with Mus musculus [1] and in the data set with Mus musculus [11] was “Not Active” each time. For the same molecule, the Anticonvulsant activity entry in the data set on Mus musculus [8], with Mus musculus [10] and in the data set on Mus musculus [13] was “inactive” each time. For the same molecule, in the data set on Mus musculus [12], the Anticonvulsant activity entry was “Active”.

Turning to `CC(C)c1ccccc1NC(=O)c1cccc(N)c1`, the Anticonvulsant activity result with Mus musculus [4] and with Mus musculus [5] was “Active” in each case. Moreover, the Toxicity result in the data set with Mus musculus [14] and with Mus musculus [15] was “Active” throughout. The Anticonvulsant activity result in the data set with Mus musculus [10] and with Mus musculus [13] was “inactive” in each case.

Turning to `Cc1cccc(NC(=O)c2cccc(N)c2)c1C`, the Toxicity entry in the data set on Mus musculus [16] and with Mus musculus [17] was “inactive” throughout. For the same molecule, the Anticonvulsant activity entry in the data set on Mus musculus [8], in the data set on Mus musculus [10] and with Mus musculus [13] was “inactive” throughout. In addition, the Anticonvulsant activity result in the data set with Mus musculus [12] is “Active”.

As for `Cc1cccc(NC(=O)c2ccccc2N)c1C`, the Anticonvulsant activity result in the data set with Mus musculus [18], in the data set with Mus musculus [8] and with Mus musculus [13] was “inactive” throughout. Also, the Toxicity result in the data set with Mus musculus [1] is “Not Active”; in the data set on Mus musculus [9], “Active”. Further, the Anticonvulsant activity entry in the data set with Mus musculus [6] is “Active”.

In the case of `Cc1cccc(C(C)C)c1NC(=O)c1cccc(N)c1`, the Toxicity entry with Mus musculus [19] and in the data set with Mus musculus [11] was “Not Active” each time. For the same molecule, the Anticonvulsant activity result in the data set with Mus musculus [12] and in the data set on Mus musculus [20] was “Active” in each case. In addition, the Anticonvulsant activity result with Mus musculus [10] and in the data set on Mus musculus [13] was “inactive” throughout.

In the case of `CCc1cccc(C(C)C)c1NC(=O)c1cccc(N)c1`, the Toxicity result in the data set on Mus musculus [19] and with Mus musculus [11] was “Not Active” throughout. Also, the Anticonvulsant activity result with Mus musculus [4] and in the data set on Mus musculus [5] was “Active” in each case. Also, the Anticonvulsant activity entry with Mus musculus [10] and in the data set with Mus musculus [13] was “inactive” in each case.

As to `CC(NC(=O)c1ccc(N)cc1)c1ccccc1` (stereo not given), the PI in [21] was 9.5 and 4.1. Also, the TD50 (usually the dose at which the toxic effect under study appears in half of the subjects) in the data set with Mus musculus [22] was determined as 170.78 mg/kg.
